ChEMBL document CHEMBL1146363, “Synthesis of novel diarylpyrimidine analogues of TMC278 and their antiviral activity against HIV-1 wild-type and mutant strains” (Eur J Med Chem, 2007)
pEC50: −log10 of the molar value.

What was measured:
[1] = system: Human immunodeficiency virus 1; assay: Antiviral activity against HIV1 LAI with RT K103N and Y181C mutation in MT4 cells by EGFP based replication assay; assay type: functional, organism-based; settings: Human immunodeficiency virus 1, LAI
Summary of the method: (§1)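 MT4-LTR-EGFP indicator cells (EGFP under HIV-1 LTR, induced via Tat) mixed with HIV-1 LAI or LAI-derived RT mutant and serial 4-fold compound dilutions; incubated 37 °C for 3 days. EGFP expression read by argon laser-scanning microscopy. EC50 = concentration inhibiting 50% of virus-induced EGFP signal, by linear interpolation of signal versus log concentration.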

[2] = system: Human immunodeficiency virus 1; assay: Antiviral activity against HIV1 LAI with RT Y188L mutation in MT4 cells by EGFP based replication assay; assay type: functional, organism-based; settings: Human immunodeficiency virus 1, LAI; summary of the method: as §1
[3] = Cytotoxicity against human MT4 cells after 3 days by EGFP based replication assay; assay type: cell-based
Summary of the method: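 Uninfected MT4-CMV-EGFP cells, which express EGFP constitutively, were exposed to serial 4-fold compound dilutions at 37 °C for 3 days. EGFP was read by argon laser-scanning microscopy. CC50 was obtained by linear interpolation of EGFP signal against log concentration.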

[4] = system: Human immunodeficiency virus 1; assay: Antiviral activity against HIV1 LAI with RT K103N mutation in MT4 cells by EGFP based replication assay; assay type: functional, organism-based; settings: Human immunodeficiency virus 1, LAI; summary of the method: as §1
[5] = Selectivity index, ratio of CC50 for human MT4 cells to EC50 for HIV1 LAI; assay type: functional
[6] = system: Human immunodeficiency virus 1; assay: Antiviral activity against HIV1 LAI with RT L100I mutation in MT4 cells by EGFP based replication assay; assay type: functional, organism-based; settings: Human immunodeficiency virus 1, LAI
Summary of the method: (§2)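 MT4-LTR-EGFP indicator cells (EGFP under HIV-1 LTR, induced via Tat) mixed with HIV-1 LAI or LAI-derived RT mutant and serial 4-fold compound dilutions; incubated 37 °C for 3 days. EGFP expression read by argon laser-scanning microscopy.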

[7] = system: Human immunodeficiency virus 1; assay: Antiviral activity against HIV1 LAI with RT F227C mutation in MT4 cells by EGFP based replication assay; assay type: functional, organism-based; settings: Human immunodeficiency virus 1, LAI; summary of the method: as §1
[8] = system: Human immunodeficiency virus 1; assay: Antiviral activity against HIV1 LAI with RT L100I and K103N mutation in MT4 cells by EGFP based replication assay; assay type: functional, organism-based; settings: Human immunodeficiency virus 1, LAI; summary of the method: as §1
[9] = system: Human immunodeficiency virus 1; assay: Antiviral activity against HIV1 LAI with RT Y181C mutation in MT4 cells by EGFP based replication assay; assay type: functional, organism-based; settings: Human immunodeficiency virus 1, LAI; summary of the method: as §1
[10] = system: Human immunodeficiency virus 1; assay: Antiviral activity against wild type HIV1 LAI infected in MT4 cells by EGFP based replication assay; assay type: functional, organism-based; settings: Human immunodeficiency virus 1, LAI; summary of the method: as §2
[11] = system: Human immunodeficiency virus 1; assay: Antiviral activity against HIV1 LAI with RT F227C and V106A mutation in MT4 cells by EGFP based replication assay; assay type: functional, organism-based; settings: Human immunodeficiency virus 1, LAI; summary of the method: as §1
[12] = Metabolic stability in human liver microsomes after 15 mins; assay type: ADME, Microsome; settings: read-out: Stability
Summary of the method: (§3)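 Liver microsomes were the 100,000×g pellet of S9 from tissue homogenized in 0.1 M phosphate, pH 7.4. Incubations contained 1 mg/mL protein in 0.1 M phosphate pH 7.4 with an NADPH-generating system, plus a heat-inactivated control. After 5 min preincubation at 37 °C, NADP started the reaction, which ran 15 min and was stopped with DMSO or acetonitrile. Duplicates, LC-MS; fraction remaining relative to T=0.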

[13] = AUC in Beagle dog at 10 mg/kg, po; assay type: ADME, organism-based, Canis lupus familiaris; set-up: dose 10 mg/kg, route oral; settings: plasma
[14] = Half life in Beagle dog at 10 mg/kg, po after 23 hrs; assay type: ADME, organism-based, Canis lupus familiaris; set-up: dose 10 mg/kg, route oral; settings: in vivo
[15] = Cmax in Wistar rat at 10 mg/kg, po; assay type: ADME, organism-based; set-up: dose 10 mg/kg, route oral; settings: in vivo
[16] = Metabolic stability in dog liver microsomes after 15 mins; assay type: ADME, Canis lupus familiaris, Microsome; settings: read-out: Stability; summary of the method: as §3
[17] = Cmax in Beagle dog at 10 mg/kg, po; assay type: ADME, organism-based, Canis lupus familiaris; set-up: dose 10 mg/kg, route oral; settings: in vivo
[18] = Metabolic stability in rat liver microsomes after 15 mins; assay type: ADME, Microsome; settings: read-out: Stability; summary of the method: as §3
[19] = AUC in Wistar rat at 10 mg/kg, po; assay type: ADME, organism-based; set-up: dose 10 mg/kg, route oral; settings: plasma
[20] = Half life in Wistar rat at 10 mg/kg, po after 6 hrs; assay type: ADME, organism-based; set-up: dose 10 mg/kg, route oral; settings: in vivo

SMILES | pEC50 [1] | pEC50 [2] | CC50 at 72 h [3] | pEC50 [4] | Ratio CC50/EC50 [5] | pEC50 [6] | pEC50 [7] | pEC50 [8] | pEC50 [9] | pEC50 [10] | pEC50 [11] | remaining at 0.25 h [12] | AUC [13] | half-life [14] | Cmax [15] | remaining at 0.25 h [16] | Cmax [17] | remaining at 0.25 h [18] | AUC [19] | half-life [20]
Cc1cc(/C=C/C#N)cc(C)c1Oc1ccnc(Nc2ccc(C#N)cc2)n1 | 8.37 | 8.80 | > 25000 nM | 9.70 | 28302 | 9.22 | 9.15 | 8.43 | 8.49 | 9.05 | 9.22 | – | – | – | – | – | – | – | – | –
Cc1cc(/C=C/C#N)cc(C)c1Nc1ccnc(Nc2ccc(C#N)cc2)n1 [RILPIVIRINE] | 8.49 | 8.92 | 2000 nM | 10.00 | – | 9.30 | 9.30 | 8.12 | […] | – | 9.30 | 26% | 23800 ng·h/mL | 23 h | 1940 ng/mL | 65% | 1050 ng/mL | 73% | 9650 ng·h/mL | 6 h
COc1cc(/C=C/C#N)cc(Cl)c1Nc1ccnc(Nc2ccc(C#N)cc2)n1 | 8.70 | 8.60 | 398 nM | 9.52 | 3981 | 9.70 | 9.10 | 7.80 | 9.00 | 10.00 | 9.52 | 26% | 44500 ng·h/mL | 14.5 h | 199 ng/mL | 58% | 2180 ng/mL | 53% | 410 ng·h/mL | 3.83 h
CCc1cc(/C=C/C#N)cc(C)c1Nc1ccnc(Nc2ccc(C#N)cc2)n1 | 8.28 | 8.59 | 2550 nM | 9.30 | 841 | 9.05 | 8.96 | 8.09 | 8.40 | 8.52 | 9.05 | – | – | – | – | – | – | – | – | –
Cc1cc(/C=C/C#N)cc(C(C)C)c1Nc1ccnc(Nc2ccc(C#N)cc2)n1 | 7.97 | 8.42 | 11800 nM | 8.89 | 2947 | 8.51 | 8.41 | 7.42 | 7.95 | 8.40 | 8.49 | – | – | – | – | – | – | – | – | –
Cc1cc(/C=C/C#N)ccc1N(C)c1ccnc(Nc2ccc(C#N)cc2)n1 | 6.80 | 7.77 | 11600 nM | 9.15 | 11351 | 8.60 | 9.00 | 6.98 | 7.92 | 9.00 | 8.82 | – | – | – | – | – | – | – | – | –
Cc1cc(/C=C/C#N)cc(Cl)c1Nc1ccnc(Nc2ccc(C#N)cc2)n1 | 8.39 | 8.64 | 2610 nM | 10.00 | 3316 | 9.40 | 9.30 | 8.18 | 8.64 | 9.10 | 9.30 | 39% | 17600 ng·h/mL | 14.5 h | 182 ng/mL | 60% | 1040 ng/mL | 72% | 910 ng·h/mL | 3.54 h
Cc1cc(/C=C\C#N)cc(C)c1Sc1ccnc(Nc2ccc(C#N)cc2)n1 | 7.73 | 8.55 | > 25000 nM | 9.15 | >6821 | 8.59 | 8.85 | 7.10 | 8.24 | 8.43 | 8.96 | – | – | – | – | – | – | – | – | –
CC(C)Nc1cccnc1N1CCN(C(=O)c2cc3cc(NS(C)(=O)=O)ccc3[nH]2)CC1 [DELAVIRDINE] | 4.42 | 5.99 | 67200 nM | 4.99 | >550 | 5.02 | 5.34 | 4.69 | 5.04 | 6.91 | 6.14 | – | – | – | – | – | – | – | – | –
Cc1cc(/C=C/C#N)ccc1Nc1ccnc(Nc2ccc(C#N)cc2)n1 | 7.05 | 7.36 | > 25000 nM | 9.22 | >29372 | 8.04 | 8.92 | 6.32 | 7.87 | 9.05 | 8.92 | – | – | – | – | – | – | – | – | –
COc1cc(/C=C/C#N)cc(C)c1Nc1ccnc(Nc2ccc(C#N)cc2)n1 | 8.37 | 9.05 | 633 nM | > 10.00 | 846 | 9.30 | 9.52 | 7.68 | 8.72 | 9.15 | 9.52 | – | – | – | – | – | – | – | – | –
O=C1Nc2ccc(Cl)cc2C(C#CC2CC2)(C(F)(F)F)O1 (single isomer, unassigned) [EFAVIRENZ] | 7.26 | 7.26 | 32300 nM | 7.33 | – | 7.51 | 7.33 | 5.84 | 8.41 | – | 8.39 | – | – | – | – | – | – | – | – | –
N#C/C=C/c1ccc(Nc2ccnc(Nc3ccc(C#N)cc3)n2)cc1 | 5.40 | 6.52 | > 25000 nM | 7.24 | >737 | 6.23 | 7.01 | 5.19 | 5.82 | 7.47 | 7.12 | – | – | – | – | – | – | – | – | –
Cc1ccnc2c1NC(=O)c1cccnc1N2C1CC1 [NEVIRAPINE] | 4.84 | 5.23 | 31600 nM | 5.70 | – | – | 6.08 | 5.45 | 5.15 | 7.48 | 5.57 | – | – | – | – | – | – | – | – | –
